Results of several laboratories.
Protocols differ between the studies behind these lines.
RPS6KA5: Ribosomal protein S6 kinase alpha-5 (RPS6KA5, Homo sapiens, UniProt O75582)
RPS6KA5 C-terminal kinase domain: Ribosomal protein S6 kinase alpha-5, C-terminal kinase domain (RPS6KA5, Homo sapiens, UniProt O75582)
RPS6KA5 N-terminal kinase domain: Ribosomal protein S6 kinase alpha-5, N-terminal kinase domain (RPS6KA5, Homo sapiens, UniProt O75582)

CCCOc1ccc(OC)c(F)c1C(=O)c1ccc(C(=O)N[C@@H]2CNC[C@H]2NC(=O)c2ccc3[nH]ncc3c2)cc1
remaining activity (RPS6KA5; enzyme activity; inhibitor; 10 µM): 2%

CNCc1ccc(-c2cc(-c3nc(-c4ccc(S(=O)(=O)C(C)C)cc4)cnc3N)on2)cc1
inhibition (RPS6KA5; enzyme activity; inhibitor; 2 µM): 0%

CN(C)c1ncnc(-c2ccc3nc(Nc4cc(CN5CCN(C(=O)CC(F)(F)F)CC5)ccn4)[nH]c3c2)c1Cl
remaining binding (RPS6KA5 C-terminal kinase domain; cell-free assay; competition with immobilised ligand; 1 µM): 85%

C[C@@H]1CCN(C(=O)CC#N)C[C@@H]1N(C)c1ncnc2[nH]ccc12
remaining signal (RPS6KA5; cell-free assay; inhibitor; 0.5 µM): 94.8%

Cc1ccc(Nc2nccc(N(C)c3ccc4c(C)n(C)nc4c3)n2)cc1S(N)(=O)=O
inhibition (RPS6KA5; enzyme activity; inhibitor; 0.3 µM): 6%

C[C@@]1(Cc2ccc(C#N)cc2)C(=O)N(c2cc(Cl)cc(Cl)c2)c2ncc(C(=O)NC3(c4nc(C5CCC5)no4)CC3)n21
remaining binding (RPS6KA5 C-terminal kinase domain; cell-free assay; competition with immobilised ligand; 1 µM): 100%

Nc1nc(Nc2ccc(S(N)(=O)=O)cc2)nn1C(=O)c1c(F)cccc1F
remaining signal (RPS6KA5; cell-free assay; 0.5 µM): 97.2%

Nc1ncnc2occ(-c3ccc(NC(=O)Nc4cc(C(F)(F)F)ccc4F)cc3)c12
remaining signal (RPS6KA5 N-terminal kinase domain; cell-free assay; inhibitor; 20 µM): 2.2%

Cn1c(=O)n(-c2ccc(C(C)(C)C#N)cc2)c2c3cc(-c4cnc5ccccc5c4)ccc3ncc21
remaining activity (RPS6KA5; enzyme activity; inhibitor; 10 µM): 102%

CCN(CC)c1ccc(C2=NNC(=O)CC2C)cc1[N+](=O)[O-] (centres unmarked)
remaining activity (RPS6KA5; enzyme activity; inhibitor; 10 µM): 83%

CC(C)(C)c1nc(-c2cccc(NS(=O)(=O)c3c(F)cccc3F)c2F)c(-c2ccnc(N)n2)s1
remaining activity (RPS6KA5; enzyme activity; inhibitor; radiometric; 1 µM): 97%

O=C1Nc2ccc(Cl)cc2C1=Cc1cc(Cl)c(O)c(Cl)c1
remaining signal (RPS6KA5; cell-free assay; 0.5 µM): 86.1%

CN(C)C(=O)Cn1cc(-c2nc(C3(c4ccc(-c5cnc(N)nc5)cc4)CC3)no2)cn1
remaining binding (RPS6KA5 N-terminal kinase domain; cell-free assay; competition with immobilised ligand; 1 µM): 98%

O=C(Nc1cnn(-c2csc(C(=O)NC3COC3)c2)c1)Nc1c(F)cccc1Cl
remaining activity (RPS6KA5; enzyme activity; inhibitor; 5 µM): 104%

Cc1c(NC(=O)c2cc(C(N)=O)nc3cc(F)ccc23)c(C(F)(F)F)nn1Cc1ccc(C(C)(C)C)cc1
remaining binding (RPS6KA5 C-terminal kinase domain; cell-free assay; competition with immobilised ligand; 1 µM): 89%

Nc1nc(Nc2ccccc2)sc1C(=O)c1c(F)cccc1F
remaining activity (RPS6KA5; enzyme activity; inhibitor; 10 µM): 87%

Cc1cc(NC(=O)c2cccc3cc(-c4cccc5[nH]nc(N)c45)ccc23)ccc1F
activity vs control (RPS6KA5; enzyme activity; inhibitor; 0.1 µM): 94%

COc1cc2ncnc(Nc3ccc(Oc4ccccc4)c(C)c3C)c2cc1OC
inhibition (RPS6KA5; enzyme activity; inhibitor; 1 µM): 2%

COc1cc(Cl)c(C(=O)N[C@@H](CN[C@H]2CC[C@@H](N)CC2)Cc2ccc(C#N)cc2)cc1-c1ccc(CN[C@H](C)c2ccc(C)cc2)o1
remaining activity (RPS6KA5; enzyme activity; inhibitor; 1 µM): 85%

COc1cc(Nc2cnc(C#N)c(O[C@H](C)CN(C)C)n2)ncc1-c1cnn(C)c1
remaining activity (RPS6KA5; enzyme activity; inhibitor; radiometric; 10 µM): 41%

Cc1nc(Cc2cccc(C(F)(F)F)c2)sc1-c1ccc(C(N)=O)nc1
remaining binding (RPS6KA5 N-terminal kinase domain; cell-free assay; competition with immobilised ligand; 1 µM): 83%

CN1CC(Oc2cnc(C#N)cc2-c2ccn3nc(NC(=O)C4CC4)cc3c2)C1
inhibition (RPS6KA5; enzyme activity; inhibitor; 1 µM): -7%

O=C1NC(=O)c2cc(Nc3ccc(F)cc3)c(Nc3ccc(F)cc3)cc21
remaining signal (RPS6KA5; cell-free assay; 0.5 µM): 93.6%

CNC(=O)c1cc(Oc2ccc(NC(=O)Nc3ccc(Cl)c(C(F)(F)F)c3)cc2)ccn1
inhibition (RPS6KA5; enzyme activity; inhibitor; 0.3 µM): -5%

NS(=O)(=O)c1cc(NC(=O)Cc2ccccc2)ccc1Oc1cccc(Cl)c1
remaining binding (RPS6KA5 N-terminal kinase domain; cell-free assay; competition with immobilised ligand; 1 µM): 71%

Cc1ccc(C(=O)Nc2ccc(CN3CCN(C)CC3)c(C(F)(F)F)c2)cc1C#Cc1cnc2cccnn12
activity vs control (RPS6KA5; enzyme activity; inhibitor; 23.5 nM): 96%

C=CC(=O)Nc1cc(Nc2nccc(Nc3cc(Cl)c(F)cc3C(C)(C)O)n2)c(OC)cc1N1CC[C@@H](N(C)C)C1
inhibition (RPS6KA5; enzyme activity; inhibitor; 1 µM): 26%

O=C(N[C@H]1CCCCC/C=C\C2C[C@@]2(C(=O)O)NC(=O)[C@@H]2C[C@@H](Oc3ccncc3)CN2C1=O)OC1CCCC1 (some centres unmarked)
remaining binding (RPS6KA5 N-terminal kinase domain; binding; competition with immobilised ligand; 1 µM): 89%

CNc1cccc2cc(C(=O)Nc3ccc(C(=O)O)cc3)c(=O)[nH]c12
inhibition (RPS6KA5; enzyme activity; inhibitor; 10 µM): -7.3%

COc1cc(/C=C/C(=O)CC(=O)/C=C/c2ccc(O)c(OC)c2)ccc1O
activity vs control (RPS6KA5; enzyme activity; inhibitor; 1 µM): 92%

O=C(NS(=O)(=O)c1ccc(NCC2CCOCC2)c([N+](=O)[O-])c1)c1ccc(N2CCN(Cc3ccc(C(F)(F)F)cc3-c3ccc(Cl)cc3)CC2)cc1Oc1cnc2[nH]ccc2c1
remaining binding (RPS6KA5 N-terminal kinase domain; cell-free assay; competition with immobilised ligand; 1 µM): 97%

CN(c1ncccc1CNc1nc(Nc2ccc3c(c2)CC(=O)N3)ncc1C(F)(F)F)S(C)(=O)=O
inhibition (RPS6KA5; enzyme activity; inhibitor; 1 µM): 31.9%
